GI50 data for 31 molecules are collected here from ChEMBL document CHEMBL4428071 (J Med Chem, 2016).

For data set [1], the target named is T1, Mast/stem cell growth factor receptor Kit (Homo sapiens, UniProt P10721). In words: Inhibition of TEL-fused cKIT (unknown origin) expressed in mouse BA/F3 cells assessed as cell growth inhibition after 72 hrs by cell titer-glo assay. It counts as cell-based. (In general: Cellular ATP, detected with luciferase, serves as a proxy for viable cell number.)
Data set [2] can be described thus: Cytotoxicity mouse BA/F3 cells assessed as cell growth inhibition after 72 hrs by cell titer-glo assay. It counts as cell-based, BaF3. A digest of the protocol: (§1)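 Cells seeded at 3000 per well and exposed to serial compound dilutions for 72 h. Viability read by CellTiter-Glo luminescence and normalised to DMSO controls; mean of three independent measurements. BaF3 lines kept IL-3-free in RPMI 1640/10% FBS after retroviral transduction and puromycin selection. GIST lines grown in DMEM/10% FBS.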

Data set [3] concerns Mast/stem cell growth factor receptor Kit (Homo sapiens), P10721 [T670I]. Briefly: Inhibition of TEL-fused cKIT T670I mutant (unknown origin) expressed in mouse BA/F3 cells assessed as cell growth inhibition after 72 hrs by cell titer-glo assay. It counts as cell-based. The method in brief: as §1
In data set [4] the test system is Mast/stem cell growth factor receptor Kit (Homo sapiens), P10721 [D816V]. Briefly: Inhibition of TEL-fused cKIT D816V mutant (unknown origin) expressed in mouse BA/F3 cells assessed as cell growth inhibition after 72 hrs by cell titer-glo assay. It counts as cell-based. The method in brief: as §1
Data set [5] concerns Mast/stem cell growth factor receptor Kit (Homo sapiens), P10721 [V559D,V654A]. Briefly: Inhibition of TEL-fused cKIT V559D/V654A double mutant (unknown origin) expressed in mouse BA/F3 cells assessed as cell growth inhibition after 72 hrs by cell titer-glo assay. It counts as cell-based. The method in brief:
as §1

Data set [6] deals with T1, Mast/stem cell growth factor receptor Kit. Briefly: Inhibition of wild type cKIT in human GIST-T1 cells assessed as cell growth inhibition after 72 hrs by cell titer-glo assay. It counts as cell-based. The method in brief: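 GIST-T1 cells (cKIT wt) grown in DMEM with 10% FBS and 1% penicillin/streptomycin at 37 °C, 5% CO2. Viability read by CellTiter-Glo luminescence and normalized to DMSO controls. GI50 taken from the mean of three independent measurements.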

For data set [7], the system named is Mast/stem cell growth factor receptor Kit (Homo sapiens), P10721 [V559D,T670I]. Briefly: Inhibition of TEL-fused cKIT T670I/V559D double mutant (unknown origin) expressed in mouse BA/F3 cells assessed as cell growth inhibition after 72 hrs by cell titer-glo assay. It counts as cell-based. The method in brief:
as §1

The next data set is filed under the species Homo sapiens. In words: Inhibition of TEL-fused cKIT L567P mutant (unknown origin) expressed in mouse BA/F3 cells assessed as cell growth inhibition after 72 hrs by cell titer-glo assay. It counts as cell-based. The method in brief:
as §1

The test system of data set [8] is Mast/stem cell growth factor receptor Kit (Homo sapiens), P10721 [V654A]. Briefly: Inhibition of TEL-fused cKIT V654A mutant (unknown origin) expressed in mouse BA/F3 cells assessed as cell growth inhibition after 72 hrs by cell titer-glo assay. It counts as cell-based. The method in brief: as §1

Where only a bound is given, the exact number is not on record here.

Sequence of Mast/stem cell growth factor receptor Kit (Homo sapiens), P10721 [T670I] (P10721 whole entry T670I, the tested form may be a part): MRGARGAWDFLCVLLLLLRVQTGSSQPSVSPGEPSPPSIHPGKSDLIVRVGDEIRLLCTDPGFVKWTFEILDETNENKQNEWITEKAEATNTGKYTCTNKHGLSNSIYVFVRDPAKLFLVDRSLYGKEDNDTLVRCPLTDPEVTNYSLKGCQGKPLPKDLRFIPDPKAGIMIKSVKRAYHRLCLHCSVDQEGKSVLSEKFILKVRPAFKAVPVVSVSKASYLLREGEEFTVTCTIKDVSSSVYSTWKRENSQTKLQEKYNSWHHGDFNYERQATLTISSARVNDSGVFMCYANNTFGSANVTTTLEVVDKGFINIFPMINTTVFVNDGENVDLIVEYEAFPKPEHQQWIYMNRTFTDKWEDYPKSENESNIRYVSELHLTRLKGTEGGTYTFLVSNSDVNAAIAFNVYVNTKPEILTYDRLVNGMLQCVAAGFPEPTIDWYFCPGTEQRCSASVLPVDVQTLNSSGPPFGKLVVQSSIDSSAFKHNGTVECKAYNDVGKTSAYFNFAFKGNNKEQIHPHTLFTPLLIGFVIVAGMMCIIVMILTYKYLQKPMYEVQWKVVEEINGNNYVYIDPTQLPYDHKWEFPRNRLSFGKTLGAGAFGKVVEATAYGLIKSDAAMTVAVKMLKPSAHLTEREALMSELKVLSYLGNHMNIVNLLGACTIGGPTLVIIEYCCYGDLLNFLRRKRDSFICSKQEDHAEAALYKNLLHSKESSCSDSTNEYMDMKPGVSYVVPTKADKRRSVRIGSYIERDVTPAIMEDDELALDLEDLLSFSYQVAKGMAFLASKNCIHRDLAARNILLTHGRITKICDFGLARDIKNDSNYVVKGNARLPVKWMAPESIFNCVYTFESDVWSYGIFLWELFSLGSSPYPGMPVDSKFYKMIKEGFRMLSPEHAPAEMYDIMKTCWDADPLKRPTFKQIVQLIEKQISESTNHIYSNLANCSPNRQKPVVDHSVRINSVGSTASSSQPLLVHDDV
T1 sequence (P10721 whole entry, the tested form may be a part): as the sequence (P10721 whole entry T670I, the tested form may be a part) above, with I670T counted along it
Sequence of Mast/stem cell growth factor receptor Kit (Homo sapiens), P10721 [V559D,V654A] (P10721 whole entry V559D/V654A, the tested form may be a part): as the sequence (P10721 whole entry T670I, the tested form may be a part) above, with V559D, V654A, I670T counted along it
Sequence of Mast/stem cell growth factor receptor Kit (Homo sapiens), P10721 [V654A] (P10721 whole entry V654A, the tested form may be a part): as the sequence (P10721 whole entry T670I, the tested form may be a part) above, with V654A, I670T counted along it
Sequence of Mast/stem cell growth factor receptor Kit (Homo sapiens), P10721 [V559D,T670I] (P10721 whole entry V559D/T670I, the tested form may be a part): as the sequence (P10721 whole entry T670I, the tested form may be a part) above, with V559D counted along it
Sequence of Mast/stem cell growth factor receptor Kit (Homo sapiens), P10721 [D816V] (P10721 whole entry D816V, the tested form may be a part): as the sequence (P10721 whole entry T670I, the tested form may be a part) above, with I670T, D816V counted along it

Take `COc1cc2nccc(Oc3cccc(NC(=O)Nc4ccc(N5CCC(NC(=O)CCN6CCOCC6)CC5)c(C(F)(F)F)c4)c3)c2cc1OC`: the GI50 in [1] amounted to 42 nM; in data set [3] it was 59 nM. For the same molecule, the 50% growth inhibitory concentration (GI50) at 72 h in data set [2] was found to be 3600 nM.

For `CCC(=O)NC1CCN(c2ccc(C(=O)Nc3cccc(Oc4ccnc5cc(OC)c(OC)cc45)c3)cc2C(F)(F)F)CC1`, the GI50 was found to be 400 nM in [1] and 2700 nM in [3]. Also, the GI50 at 72 h in data set [2] was above 10000 nM.

On to `COc1cc2nccc(Oc3cccc(NC(=O)Nc4ccc(N5CCC(NC(=O)CN)CC5)c(C(F)(F)F)c4)c3)c2cc1OC`, for which the GI50 amounted to 130 nM in data set [1] and 581 nM in data set [3]. Moreover, the GI50 at 72 h in data set [2] was found to be 5000 nM.

As for `COc1cc2nccc(Oc3cccc(NC(=O)Nc4ccc(N5CCC(NC(=O)c6cccnc6)CC5)c(C(F)(F)F)c4)c3)c2cc1OC`, the figures for the GI50 in data set [1] and in data set [3] were 20 nM and 321 nM, respectively. Further, the GI50 at 72 h in data set [2] is 7000 nM.

For the molecule `COc1cc2nccc(Oc3cccc(NC(=O)Nc4ccc(N5CCC(NC(=O)C6CCOCC6)CC5)c(C(F)(F)F)c4)c3)c2cc1OC`, the GI50 worked out at 87 nM in [1] and 83 nM in data set [3]. The GI50 at 72 h in [2] turned out to be 2900 nM.

Consider `COc1cc2nccc(Oc3cccc(NC(=O)Nc4ccc(N5CCC(NS(=O)(=O)C6CC6)CC5)c(C(F)(F)F)c4)c3)c2cc1OC`, for which the GI50 was 140 nM in [1] and 63 nM in data set [3]. Besides, the GI50 at 72 h in data set [2] came out at 1900 nM.

Take `CCC(=O)NC1CCCN(c2ccc(NC(=O)Nc3cccc(Oc4ccnc5cc(OC)c(OC)cc45)c3)cc2C(F)(F)F)C1` (stereo not drawn): the values for the 50% growth inhibitory concentration (GI50) in data set [1] and in data set [3] were 280 nM and 920 nM, respectively. The concentration for 50% growth inhibition (GI50) at 72 h in data set [2] was found to be 1310 nM.

In the case of `COc1cc2nccc(Oc3cccc(NC(=O)Nc4ccc(N5CCC(NC(=O)CCC6CCCCN6C)CC5)c(C(F)(F)F)c4)c3)c2cc1OC` (stereo not drawn), the GI50 in data set [1] was 190 nM; in data set [3], 200 nM. Besides, the GI50 at 72 h in data set [2] was determined as 1200 nM.

As to `CCC(=O)NC1CCN(c2ccc(NC(=O)C3(C(=O)Nc4cccc(Oc5ccnc6cc(OC)c(OC)cc56)c4)CC3)cc2C(F)(F)F)CC1`, the GI50 in data set [1] and in [3] was above 10000 nM in each case. Moreover, the GI50 at 72 h in [2] was above 10000 nM.

In the case of `COc1cc2nccc(Oc3cccc(NC(=O)Nc4ccc(N5CCC(NC(=O)C6CCCN(C(=O)OC(C)(C)C)C6)CC5)c(C(F)(F)F)c4)c3)c2cc1OC` (stereo not drawn), the GI50 in data set [1] worked out at 130 nM; in data set [3], 170 nM. Also, the concentration for 50% growth inhibition (GI50) at 72 h in [2] came out at 510 nM.

Regarding `CCC(=O)NC1CCN(c2ccc(NC(=O)Nc3cccc(Oc4ccnc5cc(OC)c(OC)cc45)c3)cc2)CC1`, the GI50 in [1] and in [3] was above 10000 nM throughout. For the same molecule, the GI50 at 72 h in [2] is above 10000 nM.

Turning to `COc1cc2nccc(Oc3cccc(NC(=O)Nc4ccc(N5CCC(NC(=O)C6CCN(C)CC6)CC5)c(C(F)(F)F)c4)c3)c2cc1OC`, the concentration for 50% growth inhibition (GI50) amounted to 160 nM in data set [1] and 81 nM in [3]. Further, the GI50 at 72 h in [2] came out at 1700 nM.

In the case of `COc1cc2nccc(Oc3cccc(NC(=O)Nc4ccc(N5CCC(NC(=O)C6CCN(C(=O)C7CC7)CC6)CC5)c(C(F)(F)F)c4)c3)c2cc1OC`, the GI50 in [1] was 130 nM; in data set [3] it was 120 nM. Moreover, in data set [2], the GI50 at 72 h came out at 800 nM.

As to `CCN1CCC(C(=O)NC2CCN(c3ccc(NC(=O)Nc4cccc(Oc5ccnc6cc(OC)c(OC)cc56)c4)cc3C(F)(F)F)CC2)CC1`, the results for the GI50 in data set [1] and in data set [3] were 39 nM and 87 nM, respectively. Also, the GI50 at 72 h in [2] came to 1300 nM.

As for `COc1cc2nccc(Oc3cccc(NC(=O)Nc4ccc(N5CCC(NC(=O)C(C)N)CC5)c(C(F)(F)F)c4)c3)c2cc1OC` (single isomer, unassigned), the concentration for 50% growth inhibition (GI50) was 120 nM in data set [1] and 480 nM in [3]. Moreover, the GI50 at 72 h in data set [2] turned out to be 3000 nM.

Regarding `CCCS(=O)(=O)NC1CCN(c2ccc(NC(=O)Nc3cccc(Oc4ccnc5cc(OC)c(OC)cc45)c3)cc2C(F)(F)F)CC1`, the GI50 worked out at 59 nM in data set [1] and 950 nM in data set [3]. In data set [2], the GI50 at 72 h came out at 4230 nM.

As to `COc1cc2nccc(Oc3cccc(NC(=O)Nc4ccc(N5CCC(NC(=O)CC(C)(C)C)CC5)c(C(F)(F)F)c4)c3)c2cc1OC`, the GI50 in [1] was found to be 430 nM; in data set [3], 340 nM. The GI50 at 72 h in [2] was above 10000 nM.

With `COc1cc2nccc(Oc3cccc(NC(=O)Nc4ccc(N5CCC(NC(=O)C6CCNC(C)C6)CC5)c(C(F)(F)F)c4)c3)c2cc1OC` (stereo not drawn), the concentration for 50% growth inhibition (GI50) came to 460 nM in [1] and 650 nM in data set [3]. In data set [2], the GI50 at 72 h was 4000 nM.

As for `COc1cc2nccc(Oc3cccc(NC(=O)Nc4ccc(N5CCC(NC(=O)C6=CCCCC6)CC5)c(C(F)(F)F)c4)c3)c2cc1OC`, the GI50 in data set [1] and in data set [3] was 760 nM throughout. In data set [2], the GI50 at 72 h amounted to 1100 nM.

Regarding `CCN(CC)CCNC(=O)c1c(C)[nH]c(/C=C2\C(=O)Nc3ccc(F)cc32)c1C` [SUNITINIB], the GI50 in [4] turned out to be 420 nM; in data set [5] it was 6 nM; in [6], 5 nM; in [7] it was 7 nM; in data set [3], 5 nM; in the data set listed under Homo sapiens, 3 nM. Further, the GI50 in data set [8] was found to be 6 nM. Moreover, in data set [2], the GI50 at 72 h was 1600 nM.

On to `COc1cc2nccc(Oc3cccc(NC(=O)Nc4ccc(N5CCC(NC(C)=O)CC5)c(C(F)(F)F)c4)c3)c2cc1OC`, for which the values for the GI50 in data set [1] and in [3] were 110 nM and 46 nM, respectively. In addition, the GI50 at 72 h in data set [2] is 7100 nM.

As for `COc1cc2nccc(Oc3cccc(NC(=O)Nc4ccc(N5CCC(NC(=O)CCN6CCCCC6)CC5)c(C(F)(F)F)c4)c3)c2cc1OC`, the GI50 in [1] is 440 nM; in data set [3], 260 nM. Besides, the GI50 at 72 h in data set [2] was determined as 7600 nM.

With `CCC(=O)NC1CCN(c2ccc(NC(=O)Nc3cccc(Oc4ccnc5cc(OC)c(OC)cc45)c3)cc2C(F)(F)F)CC1`, the values for the 50% growth inhibitory concentration (GI50) in data set [1] and in data set [3] were 120 nM and 71 nM, respectively. Also, in data set [2], the 50% growth inhibitory concentration (GI50) at 72 h worked out at 1500 nM.

With `COc1cc2nccc(Oc3cccc(NC(=O)Nc4ccc(N5CCC(CNC(=O)CCC6CCCCN6C)CC5)c(C(F)(F)F)c4)c3)c2cc1OC` (stereo not drawn), the values for the GI50 in [1] and in [3] were 250 nM and 460 nM, respectively. Besides, the GI50 at 72 h in [2] amounted to 4400 nM.

As for `COc1cc2nccc(Oc3cccc(NC(=O)Nc4ccc(N5CCC(NC(=O)CN6CCCCC6)CC5)c(C(F)(F)F)c4)c3)c2cc1OC`, the values for the GI50 in [1] and in data set [3] were 120 nM and 37 nM, respectively. Besides, the 50% growth inhibitory concentration (GI50) at 72 h in data set [2] came out at 480 nM.

For `CCC(=O)Nc1ccc(N2CCC(NC(=O)Nc3cccc(Oc4ccnc5cc(OC)c(OC)cc45)c3)CC2)c(C(F)(F)F)c1`, the GI50 in [1] was 340 nM; in data set [3] it was above 10000 nM. In addition, the GI50 at 72 h in data set [2] is above 10000 nM.

Turning to `CCS(=O)(=O)NC1CCN(c2ccc(NC(=O)Nc3cccc(Oc4ccnc5cc(OC)c(OC)cc45)c3)cc2C(F)(F)F)CC1`, the GI50 came out at 34 nM in data set [1] and 330 nM in [3]. For the same molecule, the GI50 at 72 h in data set [2] worked out at 6200 nM.

Consider `COc1cc2nccc(Oc3cccc(NC(=O)Nc4ccc(N5CCC(NC(=O)CN6CCCC(C)C6)CC5)c(C(F)(F)F)c4)c3)c2cc1OC` (stereo not drawn), for which the values for the GI50 in data set [1] and in data set [3] were 330 nM and 200 nM, respectively. The 50% growth inhibitory concentration (GI50) at 72 h in [2] worked out at 870 nM.

Take `COc1cc2nccc(Oc3cccc(NC(=O)Nc4ccc(N5CCC(NS(C)(=O)=O)CC5)c(C(F)(F)F)c4)c3)c2cc1OC`: the concentration for 50% growth inhibition (GI50) in [1] is 3900 nM; in data set [3], 3800 nM. In data set [2], the GI50 at 72 h is above 10000 nM.

For `COc1cc2nccc(Oc3cccc(NC(=O)Nc4ccc(N5CCC(NC(=O)CN(C)C)CC5)c(C(F)(F)F)c4)c3)c2cc1OC`, the GI50 in data set [1] was 38 nM; in [3], 53 nM. In data set [2], the GI50 at 72 h was 2900 nM.

Consider `COc1cc2nccc(Oc3cccc(NC(=O)Nc4ccc(N5CCC(NC(=O)C6CCN(C(C)=O)CC6)CC5)c(C(F)(F)F)c4)c3)c2cc1OC`, for which the GI50 amounted to 59 nM in data set [1] and 230 nM in data set [3]. In addition, the GI50 at 72 h in [2] turned out to be 3400 nM.

What is called GI50 is the concentration at which growth is held to half of that of the control.
